Source: PubChem BioAssay AID686992 (Broad Institute, 2013)
Screen size: about 260,000 compounds; about 960 (0.37%) were called active. This is one part of a sample in which actives are shown more often than they occur.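 The calls were made as follows: active = mean E-selectin-positive cell signal at least 10% of the positive control, reached in at least 60% of replicates, without over 20% cell loss; inconclusive = no rule given, readout overlaps actives, possibly toxicity-flagged; inactive = the rest, including those meeting only one limit.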

Target: E-selectin (Homo sapiens) (UniProt P16581)
Assay: E-selectin induction in HUVECs, primary screen, imaging, HUVEC, immunofluorescence imaging, single point (AID 686992);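 also: signal is the percent of cells scored E-selectin positive by PE staining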
Settings: at 7.58 µM, active compounds read high, normalized: neutral wells 0, TNF-alpha wells 100
Summary of the method: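 assay system = HUVEC, human umbilical vein endothelial cells | input = 3,000 HUVEC seeded per well | medium = EGM-2 growth medium on 0.1% gelatin-coated wells | dosing = one compound dose added by pin transfer | signal = immunofluorescence imaging | read-out basis = % PE-positive cells | control set = TNF-alpha, DMSO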

E-selectin (Homo sapiens), sequence (P16581 whole entry, looked up): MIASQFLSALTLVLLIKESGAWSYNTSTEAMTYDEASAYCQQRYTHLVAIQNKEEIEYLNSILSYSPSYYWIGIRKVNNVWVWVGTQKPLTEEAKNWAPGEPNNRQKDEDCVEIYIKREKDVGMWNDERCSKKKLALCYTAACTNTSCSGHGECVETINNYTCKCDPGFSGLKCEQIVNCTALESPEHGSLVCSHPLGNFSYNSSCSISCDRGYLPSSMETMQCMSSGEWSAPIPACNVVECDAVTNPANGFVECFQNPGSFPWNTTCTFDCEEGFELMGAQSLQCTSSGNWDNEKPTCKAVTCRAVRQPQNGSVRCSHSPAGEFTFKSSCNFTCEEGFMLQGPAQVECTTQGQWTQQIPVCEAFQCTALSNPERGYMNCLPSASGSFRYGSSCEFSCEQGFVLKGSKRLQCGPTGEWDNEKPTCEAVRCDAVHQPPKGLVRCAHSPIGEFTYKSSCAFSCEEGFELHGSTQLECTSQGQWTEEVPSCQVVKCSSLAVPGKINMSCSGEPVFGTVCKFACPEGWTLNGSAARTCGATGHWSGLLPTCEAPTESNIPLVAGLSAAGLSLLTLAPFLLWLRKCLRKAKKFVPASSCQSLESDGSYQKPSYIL

**Q.** Which activation does the source give for `C[C@@H]1CN([C@H](C)CO)C(=O)c2cccc(NC(=O)Nc3ccccc3)c2O[C@@H]1CN(C)C(=O)NC1CCCCC1` here?
**A.** Its activation is 0.168% (inactive).

**Q.** `C[C@@H]1CN([C@H](C)CO)C(=O)Cc2cc(NC(=O)Nc3ccccc3)ccc2O[C@H]1CN(C)Cc1ccc(Cl)c(Cl)c1` was tested. Which activation did it give?
**A.** The activation was 0.392% (inactive).

**Q.** With `O=C(NCCN1CCOCC1)c1ccc2c(c1)N(Cc1cccc(Cl)c1)C(=O)c1ccccc1S2(=O)=O` as the molecule, how does the activation read?
**A.** Its activation is 0.148% (inactive).

**Q.** With `Cc1ccc(CSc2nc3[nH]ncc3c(=O)[nH]2)cc1` as the molecule, how does the activation read?
**A.** Its activation is 92.1% (active).

**Q.** Which activation does the source give for `COc1cccc(C(=O)Nc2ccc3nc4n(c(=O)c3c2)CCCCC4)c1` here?
**A.** The activation was 0.059% (inactive).

**Q.** `O=C(c1ccc(F)cc1)N1CC(=O)N2[C@@H](CO)[C@@H](c3ccc(C#Cc4ccc(F)cc4)cc3)[C@@H]2C1` was tested. Which activation did it give?
**A.** Its activation is -0.811% (inactive).

**Q.** Which activation does the source give for `O=C(C[C@H]1CC[C@@H]2[C@H](COC[C@H](O)CN2CCC(F)(F)F)O1)NCC1CC1` here?
**A.** The activation was -0.0615% (inactive).

**Q.** With `O=Cc1cn(-c2ccccc2)nc1-c1ccccn1` as the molecule, how does the activation read?
**A.** Its activation is 31.7% (active).

**Q.** With `Cc1ccc(C)c(NC(=O)CN(C)C(=O)COc2ccc3ccccc3c2)c1` as the molecule, how does the activation read?
**A.** The activation was -0.121% (inactive).

**Q.** For `C[C@@H]1CN([C@@H](C)CO)C(=O)Cc2cc(NC(=O)C3CC3)ccc2O[C@@H]1CN(C)S(C)(=O)=O`, which activation is on record?
**A.** The activation was -0.338% (inactive).

**Q.** For `COC(=O)C[C@@H]1CC[C@@H]2[C@@H](COc3ccc(NC(=O)C4CCOCC4)cc3C(=O)N2C)O1`, which activation is on record?
**A.** Its activation is 0.061% (inactive).

**Q.** With `Cc1ccc(S(=O)(=O)N(C)C[C@@H]2Oc3c(NC(=O)Nc4ccccc4)cccc3C(=O)N([C@H](C)CO)C[C@H]2C)cc1` as the molecule, how does the activation read?
**A.** Its activation is 0.069% (inactive).

**Q.** For `Cn1cnc(S(=O)(=O)N2C[C@@H](O)COC[C@H]3O[C@@H](CC(=O)NCc4ccc(F)cc4)CC[C@@H]32)c1`, which activation is on record?
**A.** The activation was -0.0625% (inactive).

**Q.** Which activation does the source give for `COc1ccc(C2c3[nH]c4ccccc4c3C[C@H]3C(=O)N(CC(C)C)CC(=O)N23)c(OC)c1` (stereo partly drawn) here?
**A.** The activation was 61.1% (active).

**Q.** Which activation does the source give for `CCOc1ccc(NC(=O)CC2C(=O)N(c3ccccc3)C(=O)N2CCOC)cc1` (stereo not drawn) here?
**A.** The activation was -0.224% (inactive).

**Q.** Which activation does the source give for `Cc1nc(-c2ccc(F)cc2)c(CC(=O)N2CCN(S(=O)(=O)c3ccc(F)cc3)CC2)s1` here?
**A.** Its activation is -0.541% (inactive).

**Q.** `CCCCCCNC(=O)O[C@H]1CN(C(=O)OC(C)C)N(C(=O)OC(C)C)[C@@H]2CN(S(=O)(=O)c3ccc(C)cc3)C[C@]12O` was tested. Which activation did it give?
**A.** The activation was 0.079% (inactive).

**Q.** For `C[C@@H]1CN([C@H](C)CO)C(=O)c2cc(Br)cnc2O[C@@H]1CN(C)C(=O)C1CC1`, which activation is on record?
**A.** Its activation is 118% (active).

**Q.** For `CSc1ccc(CN2CCC2(C)C(=O)NCc2ccccc2Br)cc1` (stereo not drawn), which activation is on record?
**A.** The activation was -0.129% (inactive).

**Q.** `C[C@H]1CN([C@@H](C)CO)C(=O)Cc2cc(NC(=O)Cn3cnnn3)ccc2O[C@H]1CN(C)Cc1ccc(C(=O)O)cc1` was tested. Which activation did it give?
**A.** Its activation is -4.49% (inactive).

**Q.** How did the activation turn out when `CO[C@H]1CN(C)C(=O)c2ccc(NC(=O)CC(F)(F)F)cc2OC[C@H](C)N(C(=O)C2CC2)C[C@H]1C` was run?
**A.** The activation was -0.112% (inactive).

**Q.** Which activation does the source give for `CCN(CC)c1ccc(NC(=O)CN2CCN(c3ccccn3)CC2)cc1` here?
**A.** Its activation is 0.001% (inactive).

**Q.** For `Cc1ccc(C)c(C(O)c2ncc(-c3cccc4ccccc34)[nH]2)c1` (stereo not drawn), which activation is on record?
**A.** Its activation is -0.22% (inactive).

**Q.** Which activation does the source give for `COc1ccc(S(=O)(=O)NCC(=O)NCc2cc(=O)n(C)c(=O)n2C)cc1F` here?
**A.** The activation was 79.6% (active).

**Q.** How did the activation turn out when `Cc1noc(C)c1NC(=O)Nc1ccc2c(c1)C(=O)N([C@@H](C)CO)C[C@H](C)[C@H](CN(C)S(=O)(=O)c1ccc(Cl)cc1)O2` was run?
**A.** Its activation is -0.247% (inactive).

**Q.** Which activation does the source give for `CCCCCCCNC(=O)C1(CC2CC(c3cccc(Br)c3)=NO2)CCN(C(=O)c2cc(OCC)c(OCC)c(OCC)c2)CC1` (stereo not drawn) here?
**A.** The activation was 0.076% (inactive).

**Q.** With `CC(Sc1ccc(S(=O)(=O)N2CCN(C)CC2)cn1)C(=O)NC1CCCC(C)C1C` (stereo not drawn) as the molecule, how does the activation read?
**A.** The activation was -0.0545% (inactive).

**Q.** For `CC1COc2ccccc2N1S(=O)(=O)c1ccccc1` (stereo not drawn), which activation is on record?
**A.** The activation was 0.485% (inactive).

**Q.** With `COc1cccc(-c2nc3nc(C)cc(C)n3c2NC2CCCCC2)c1` as the molecule, how does the activation read?
**A.** The activation was -0.154% (inactive).

**Q.** How did the activation turn out when `COc1ccc2sc(-c3ccc(N(C)C)cc3)c(C#CCO)c2c1` was run?
**A.** Its activation is 0.712% (inactive).

**Q.** Which activation does the source give for `O=C(Cc1ccc(-n2c(=O)c3sccc3n(Cc3ccc(F)cc3)c2=O)cc1)NCc1ccco1` here?
**A.** Its activation is 159% (active).

**Q.** How did the activation turn out when `NC(=S)NN=Cc1ccc(OC(=O)COc2cc(Cl)c(Cl)cc2Cl)cn1` was run?
**A.** The activation was 0.0825% (inactive).

**Q.** How did the activation turn out when `COc1ccc(NC(=O)N(C)C[C@@H]2Oc3c(NS(=O)(=O)c4cn(C)cn4)cccc3C(=O)N([C@H](C)CO)C[C@@H]2C)cc1` was run?
**A.** Its activation is -11.1% (inactive).
